Experimental data: ChEMBL document CHEMBL1268976, “Stereocontrolled facile synthesis and antimicrobial activity of oximes and oxime ethers of diversely substituted bispidines” (2010)
≈ marks a conversion by molar mass, not a printed value.

Legend:
Type in all cases: functional
Candida albicans = experiment: Antifungal activity against Candida albicans by broth microdilution method
Summary of the method: (§1)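 Fungal panel of Candida albicans, Candida parapsilosis, Aspergillus niger and Cryptococcus neoformans, tested in vitro by standard NCCLS broth microdilution. The yeast susceptibility reference cited is M27-A.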

Klebsiella pneumoniae [1] = experiment: Antibacterial activity against Klebsiella pneumoniae by broth microdilution method
Summary of the method: (§2)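 In vitro broth microdilution following the NCCLS standard for bacteria (M7-A5). The test panel was Bacillus subtilis, Staphylococcus aureus, Klebsiella pneumoniae and Pseudomonas aeruginosa.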

Pseudomonas aeruginosa [2] = experiment: Antibacterial activity against Pseudomonas aeruginosa by broth microdilution method; summary of the method: as §2
Bacillus subtilis = experiment: Antibacterial activity against Bacillus subtilis by broth microdilution method; summary of the method: as §2
Cryptococcus neoformans = experiment: Antimicrobial activity against Cryptococcus neoformans by broth microdilution method; summary of the method: as §1
Klebsiella pneumoniae [3] = experiment: Ratio of compound MIC90 to gentamicin MIC90 for Klebsiella pneumoniae
Candida parapsilosis = experiment: Antifungal activity against Candida parapsilosis by broth microdilution method; conditions: Lodderomyces parapsilosis; summary of the method: as §1
Aspergillus niger = experiment: Antifungal activity against Aspergillus niger by broth microdilution method; summary of the method: as §1
Staphylococcus aureus = experiment: Antibacterial activity against Staphylococcus aureus by broth microdilution method; summary of the method: as §2
Pseudomonas aeruginosa [4] = experiment: Ratio of gentamicin MIC90 to compound MIC90 for Pseudomonas aeruginosa

Structure (SMILES) | MIC90 (Candida albicans) [µg/mL] | MIC90 (Klebsiella pneumoniae [1]) [µg/mL] | MIC90 (Pseudomonas aeruginosa [2]) [µg/mL] | MIC90 (Bacillus subtilis) [µg/mL] | MIC90 (Cryptococcus neoformans) [µg/mL] | Ratio (Klebsiella pneumoniae [3]) | MIC90 (Candida parapsilosis) [µg/mL] | MIC90 (Aspergillus niger) [µg/mL] | MIC90 (Staphylococcus aureus) [µg/mL] | Ratio (Pseudomonas aeruginosa [4])
CON=C1C2C(c3ccccc3OC)NC(c3ccccc3OC)C1C(c1ccccc1OC)NC2c1ccccc1OC (configuration not stated) | 64 (≈ 108 µM) | 8 (≈ 13.5 µM) | 16 (≈ 26.9 µM) | 64 (≈ 108 µM) | 8 (≈ 13.5 µM) | 4 | 32 (≈ 53.9 µM) | 4 (≈ 6.74 µM) | > 128 | 
CCCOc1ccc(C2NC(c3ccc(OCCC)cc3)C3C(=NOC)C2C(c2ccc(OCCC)cc2)NC3c2ccc(OCCC)cc2)cc1 (configuration not stated) | > 128 | 16 (≈ 22.7 µM) | 64 (≈ 90.7 µM) | > 128 | 32 (≈ 45.3 µM) | 8 | > 128 | 16 (≈ 22.7 µM) | > 128 | 
COc1ccccc1C1NC(c2ccccc2OC)C2C(=NO)C1C(c1ccccc1OC)NC2c1ccccc1OC (configuration not stated) | > 128 | 64 (≈ 110 µM) | 16 (≈ 27.6 µM) | > 128 | 32 (≈ 55.2 µM) |  | 32 (≈ 55.2 µM) | 16 (≈ 27.6 µM) | > 128 | 
CCOc1ccccc1C1NC(c2ccccc2OCC)C2C(=NO)C1C(c1ccccc1OCC)NC2c1ccccc1OCC (configuration not stated) | > 128 | 64 (≈ 101 µM) | 32 (≈ 50.3 µM) | > 128 | 64 (≈ 101 µM) |  | > 128 | 32 (≈ 50.3 µM) | > 128 | 
ON=C1C2C(c3ccccc3F)NC(c3ccccc3F)C1C(c1ccccc1F)NC2c1ccccc1F (configuration not stated) | 32 (≈ 60.2 µM) | 32 (≈ 60.2 µM) | 16 (≈ 30.1 µM) | 64 (≈ 120 µM) | > 128 |  | 64 (≈ 120 µM) | 4 (≈ 7.53 µM) | > 128 | 
CON=C1C2C(c3ccc(SC)cc3)NC(c3ccc(SC)cc3)C1C(c1ccc(SC)cc1)NC2c1ccc(SC)cc1 (configuration not stated) | 32 (≈ 48.6 µM) | 8 (≈ 12.2 µM) | 4 (≈ 6.08 µM) | 64 (≈ 97.3 µM) | 8 (≈ 12.2 µM) | 4 | 16 (≈ 24.3 µM) | 4 (≈ 6.08 µM) | > 128 | 4
CON=C1C2C(c3ccccc3C)NC(c3ccccc3C)C1C(c1ccccc1C)NC2c1ccccc1C (configuration not stated) | 64 (≈ 121 µM) | 16 (≈ 30.2 µM) | 16 (≈ 30.2 µM) | > 128 | > 128 | 8 | 8 (≈ 15.1 µM) | 64 (≈ 121 µM) | > 128 | 
CON=C1C2C(c3ccc(C)cc3)NC(c3ccc(C)cc3)C1C(c1ccc(C)cc1)NC2c1ccc(C)cc1 (configuration not stated) | 64 (≈ 121 µM) | 8 (≈ 15.1 µM) | 4 (≈ 7.55 µM) | 64 (≈ 121 µM) | > 128 | 4 | 2 (≈ 3.78 µM) | 64 (≈ 121 µM) | > 128 | 4
CCCCOc1ccc(C2NC(c3ccc(OCCCC)cc3)C3C(=NOC)C2C(c2ccc(OCCCC)cc2)NC3c2ccc(OCCCC)cc2)cc1 (configuration not stated) | > 128 | 64 (≈ 84 µM) | 64 (≈ 84 µM) | > 128 | 32 (≈ 42 µM) |  | > 128 | 32 (≈ 42 µM) | > 128 | 
ON=C1C2C(c3ccccc3Cl)NC(c3ccccc3Cl)C1C(c1ccccc1Cl)NC2c1ccccc1Cl (configuration not stated) | 16 (≈ 26.8 µM) | 32 (≈ 53.6 µM) | 16 (≈ 26.8 µM) | > 128 | 16 (≈ 26.8 µM) |  | > 128 | 8 (≈ 13.4 µM) | 64 (≈ 107 µM) | 
Cc1ccc(C2NC(c3ccc(C)cc3)C3C(=NO)C2C(c2ccc(C)cc2)NC3c2ccc(C)cc2)cc1 (configuration not stated) | 64 (≈ 124 µM) | > 128 | 32 (≈ 62.1 µM) | > 128 | > 128 |  | 32 (≈ 62.1 µM) | > 128 | > 128 | 
CCOc1ccccc1C1NC(c2ccccc2OCC)C2C(=NOC)C1C(c1ccccc1OCC)NC2c1ccccc1OCC (configuration not stated) | > 128 | > 128 | 32 (≈ 49.2 µM) | > 128 | 16 (≈ 24.6 µM) |  | 64 (≈ 98.5 µM) | 16 (≈ 24.6 µM) | > 128 | 
ON=C1C2C(c3ccc(Br)cc3)NC(c3ccc(Br)cc3)C1C(c1ccc(Br)cc1)NC2c1ccc(Br)cc1 (configuration not stated) | > 128 | 128 (≈ 165 µM) | > 128 | 64 (≈ 82.6 µM) | > 128 |  | 32 (≈ 41.3 µM) | > 128 | > 128 | 
CON=C1C2C(c3cccc(OC)c3)NC(c3cccc(OC)c3)C1C(c1cccc(OC)c1)NC2c1cccc(OC)c1 (configuration not stated) | 128 (≈ 216 µM) | > 128 | 64 (≈ 108 µM) | > 128 | 128 (≈ 216 µM) |  | > 128 | 16 (≈ 26.9 µM) | 128 (≈ 216 µM) | 
ON=C1C2C(c3ccc(F)cc3)NC(c3ccc(F)cc3)C1C(c1ccc(F)cc1)NC2c1ccc(F)cc1 (configuration not stated) | 4 (≈ 7.53 µM) | 64 (≈ 120 µM) | 32 (≈ 60.2 µM) | 64 (≈ 120 µM) | 128 (≈ 241 µM) |  | > 128 | 4 (≈ 7.53 µM) | 16 (≈ 30.1 µM) | 
CON=C1C2C(c3ccccc3)NC(c3ccccc3)C1C(c1ccccc1)NC2c1ccccc1 (configuration not stated) | 128 (≈ 270 µM) | > 128 | 128 (≈ 270 µM) | > 128 | > 128 |  | > 128 | > 128 | > 128 | 
CCOc1ccc(C2NC(c3ccc(OCC)cc3)C3C(=NO)C2C(c2ccc(OCC)cc2)NC3c2ccc(OCC)cc2)cc1 (configuration not stated) | > 128 | 32 (≈ 50.3 µM) | 32 (≈ 50.3 µM) | > 128 | 64 (≈ 101 µM) |  | > 128 | 16 (≈ 25.2 µM) | > 128 | 
CCc1ccc(C2NC(c3ccc(CC)cc3)C3C(=NOC)C2C(c2ccc(CC)cc2)NC3c2ccc(CC)cc2)cc1 (configuration not stated) | 128 (≈ 218 µM) | 64 (≈ 109 µM) | 32 (≈ 54.6 µM) | > 128 | > 128 |  | 32 (≈ 54.6 µM) | > 128 | > 128 | 
CON=C1C2C(c3ccc(Br)cc3)NC(c3ccc(Br)cc3)C1C(c1ccc(Br)cc1)NC2c1ccc(Br)cc1 (configuration not stated) | > 128 | > 128 | > 128 | 64 (≈ 81.1 µM) | > 128 |  | 16 (≈ 20.3 µM) | > 128 | > 128 | 
CCCCOc1ccc(C2NC(c3ccc(OCCCC)cc3)C3C(=NO)C2C(c2ccc(OCCCC)cc2)NC3c2ccc(OCCCC)cc2)cc1 (configuration not stated) | > 128 | 64 (≈ 85.6 µM) | 64 (≈ 85.6 µM) | > 128 | 32 (≈ 42.8 µM) |  | > 128 | 32 (≈ 42.8 µM) | > 128 | 
